Bioassay records deposited in PubChem BioAssay by The Scripps Research Institute Molecular Screening Center.
TAAR1 ag = human TAAR1 agonism; actives 0.99% (n = 360,000); AID 624467; CHO RD-HGA16 TAAR1, Fluo-8 calcium fluorescence; vehicle wells 0%, saturating PEA agonist 100%; activation, % at 3 µM;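 active = activation above the mean activation of all test compounds in the run plus 3 SD, cut at about 38% in these data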
Target sequence (Q96RJ0 whole entry, looked up): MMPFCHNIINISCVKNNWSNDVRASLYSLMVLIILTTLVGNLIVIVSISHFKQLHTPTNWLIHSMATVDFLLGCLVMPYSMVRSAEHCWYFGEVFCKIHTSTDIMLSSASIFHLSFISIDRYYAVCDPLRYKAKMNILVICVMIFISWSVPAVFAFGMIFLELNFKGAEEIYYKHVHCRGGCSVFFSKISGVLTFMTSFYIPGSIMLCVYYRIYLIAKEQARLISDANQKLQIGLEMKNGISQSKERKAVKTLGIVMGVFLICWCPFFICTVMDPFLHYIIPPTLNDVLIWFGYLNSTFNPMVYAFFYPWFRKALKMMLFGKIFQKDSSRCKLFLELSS
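test system = CHO RD-HGA16 cells carrying human TAAR1 plus Gα16 | schedule = 17-24 h seeding, 75 min 37 °C dye, 30 min RT | compound dosing = 3 µM single concentration | control set = DMSO and PEA EC100 | replicates = n 1 | signal = Fluo-8 fluorescence, 5 s baseline then 140 s kinetic read | measure = percent activation vs PEA EC100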
V1aR counter = counter-screen for oxytocin receptor agonists: human V1a receptor agonists; activation, % at 3 µM; P37288; actives 0.25% (n = 320,000); CHO-V1R cells, Fluo-8 calcium fluorescence, agonist mode; 0% DMSO, 100% 3 nM vasopressin;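 active = activation above the mean activation of all tested compounds plus 3 SD, per screening run, cut at about 20% in these data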;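 note: signal is peak over basal fluorescence ratio across a 100 second FLIPR read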
OXTR ag = activates the human oxytocin receptor. activation, % at 3 µM. CHO-OTR cells, Fluo-8 calcium fluorescence; normalized: DMSO 0%, oxytocin 100%. AID 2435. P30559. actives 0.32% (n = 320,000);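 active = activation above the mean of all tested compounds plus 3 SD, cutoff set per screening run, cut at about 20% in these data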;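 note: peak over basal fluorescence ratio from a 100 s FLIPR kinetic read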
OXTR potentiator = potentiators of human oxytocin receptor; actives 0.061% (n = 320,000); CHO-OTR cells, Fluo-8 calcium fluorescence, potentiator mode; 0% = oxytocin EC15, 100% = EC100; activation, % at 3 µM; AID 2445; P30559;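 active = activation above that plate's cutoff, the mean activation of tested compounds plus 3 SD, cut at about 6.6% in these data, passing the limit was not always enough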
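Measured by – Fluo-8 calcium dye fluorescence · Test system – human OTR in CHO cells · Dosing – one concentration, 3.0 µM compound · Controls – EC15 oxytocin alone as 0%, 75 nM oxytocin as 100% · Evaluation – normalized max/min fluorescence ratio, % activation · Timing – 6 min pre-incubation, 100 s read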
TAAR1 antagonist = antagonists of human TAAR1; actives 1.5% (n = 360,000); AID 624466; CHO RD-HGA16 TAAR1, Fluo-8 calcium fluorescence, antagonist; inhibition, % at 3 µM;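 active = inhibition above a per-plate cutoff, the mean inhibition of test compounds on that plate plus 3 SD, cut at about 49% in these data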
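Assay system: CHO-derived RD-HGA16 cells stably expressing human TAAR1 plus Gα16. Timing: 140 s kinetic read after compound, 140 s after agonist. Technique: kinetic Fluo-8 calcium fluorescence measurement. Measure: % inhibition of agonist calcium response.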
Numbers stand for hits; . = inactive; / = no result shown. Hits are enriched below; roughly 2.3% of the tested compounds scored in any of these assays.

SMILES | TAAR1 ag | V1aR counter | OXTR ag | OXTR potentiator | TAAR1 antagonist
CS(=O)(=O)Nc1cccc(NC(=O)c2cccc3c(-c4cccc(C(N)=O)c4)coc23)c1 | . | / | / | / | 65.8
COC(=O)CN1C(=O)S/C(=C/c2ccc(N3CCCCC3)o2)C1=O | 100 | . | . | . | 60
COc1ccccc1-c1oc2ccccc2c1C#CC1(N)CCCCC1 | 38.2 | . | . | . | .
C=C1[C@@H](CCO)N(S(=O)C(C)(C)C)C[C@@H]1C (stereo partly drawn) | . | / | / | / | .
O=C(Nc1ncc(S(=O)(=O)c2ccc([N+](=O)[O-])cc2)s1)c1ccc2ccccc2c1 | . | . | . | . | .
O=C(COC(=O)CNS(=O)(=O)c1cccc(F)c1)NCCc1ccccc1 | . | / | / | / | .
C=CCCC1CN(Cc2ccc(OC)cc2)S(=O)(=O)c2c(NCc3cc(OC)c(OC)c(OC)c3)cccc2O1 (stereo not drawn) | . | / | / | / | .
COCCNC(=O)c1cc(-c2ccccc2)n(CC2CC(c3ccc(OC)cc3)=NO2)n1 (stereo not drawn) | . | . | . | . | 53
Cc1ccc(-n2nnnc2SCC(=O)N2CCCCC2)cc1 | . | . | . | . | .
Oc1ccc(Cl)cc1/C=N/c1nccs1 | . | . | . | . | .
CCOC(=O)c1c(C)[nH]c(C)c1C(=O)COC(=O)c1cc(OC)c(OC)cc1OC | . | . | . | . | .
C=CCN=C1NC(c2ccc(C(F)(F)F)cc2)C(C(=O)OC)=C(C)N1Cc1ccccc1C(F)(F)F (stereo not drawn) | . | / | / | / | .
O=S(=O)(NCCS(=O)(=O)N1CCN(c2ccc(F)cc2)CC1)c1ccccc1 | . | / | / | / | .
CC(C)CNc1cccc2c1S(=O)(=O)N[C@@H](Cc1ccccc1)CO2 | . | / | / | / | .
CC(c1ccc2c(c1)OCO2)n1c(=S)[nH]c2ccccc2c1=O (stereo not drawn) | . | . | . | . | .
CSCCC(NC(=O)c1ccccc1Cl)C(=O)N1CCN(c2ccccn2)CC1 (stereo not drawn) | . | . | . | . | .
Cc1csc(NC(=O)C2=NN(c3ccccc3)C(=O)CC2)n1 | . | . | . | . | .
CCOC(=O)C(Cc1ccc(NC(=O)/C(=C/c2ccc(OC(C)=O)cc2)NC(C)=O)cc1)N1C(=O)c2ccccc2C1=O (stereo not drawn) | . | . | . | . | 49
Cc1ccc(C2NC(=O)c3[nH]nc(-c4ccccc4)c32)cc1 (stereo not drawn) | . | / | / | / | .
Cc1cc(N/N=C/c2ccc(O)c(C)c2O)nc(-c2ccccc2O)n1 | . | . | . | . | 57
O=C(Cc1ccc(F)cc1)Nc1ccc(S(=O)(=O)N2CCCC2)cc1 | . | . | . | . | .
O=c1c2ccccc2sn1-c1cccc(Cl)c1 | 38.5 | / | / | / | .
COc1cc(/C=C(\C#N)c2nc3c(s2)CCCC3)ccc1O | / | 57.3 | 60.0 | . | /
CCn1c(SCC(=O)Nc2nccs2)nnc1-c1cccnc1 | . | . | . | . | .
COc1ccc(C2/C=C\CN(S(=O)(=O)c3cccc4cccnc34)CC(=O)N2Cc2ccc(F)cc2)cc1 (stereo not drawn) | . | . | . | . | 50.0
SMILES | TAAR1 ag | V1aR counter | OXTR ag | OXTR potentiator | TAAR1 antagonist
CC[C@H](C)[C@H](NC(=O)[C@H](Cc1ccc(O)cc1)NC(=O)[C@@H](N)C(C)C)C(=O)N[C@@H](Cc1cnc[nH]1)C(=O)N1CCC[C@H]1C(=O)N[C@@H](Cc1ccccc1)C(=O)O | / | 25.1 | 71.7 | . | /
O=c1[nH][nH]c(C(F)(F)F)c1C=NCc1cccc(Cl)c1 | 42.7 | . | . | . | .
O=C(Nc1ccc(N2CCN(c3ncccc3C(F)(F)F)CC2)nc1)c1cccs1 | . | . | . | . | 75
O=C(Nc1ccc(Cl)c(Cl)c1)N(CCCN1CCOCC1)Cc1cccs1 | 45.6 | . | . | . | .
Cc1cc(C(=O)CN2C(=O)CCC2=O)c(C)n1Cc1ccccc1 | 40 | . | . | . | .
CCOc1cc(CNCc2ccccc2)ccc1OCc1ccc(Cl)cc1 | 48 | 28 | 26 | . | .
CCCc1c2c(cc3c(=O)cc(C(=O)OCC)oc13)CCCC2 | . | . | . | . | .
CC(C)(C)OC(=O)NCCCCCNC(=O)c1[nH]cnc1C(=O)N[C@@H](Cc1ccccc1)C(=O)OCc1ccccc1 | . | . | . | . | 54.3
CCc1cccc2c(C(=O)COC(=O)[C@@H]3CC(O)CN3S(=O)(=O)c3ccccc3[N+](=O)[O-])c[nH]c12 (stereo partly drawn) | . | . | . | . | 56
Cc1nn(-c2ccccc2)c(N2CCCC2)c1/C=N/NC(=O)c1ccccc1O | . | . | . | . | .
COc1ccc(NC(=O)c2ccc(CN3CCN(c4ccccc4)CC3)cc2)cc1 | 39.9 | . | . | . | .
